Data: ChEMBL document CHEMBL3393025, “Discovery of dual leucine zipper kinase (DLK, MAP3K12) inhibitors with activity in neurodegeneration models” (J Med Chem, 2015)

How the values were obtained:
[1] = biological target: Mitogen-activated protein kinase 8 (Homo sapiens, UniProt P45983); assay: Inhibition of JNK1 (unknown origin)
[2] = biological target: Mitogen-activated protein kinase kinase kinase 10 (Homo sapiens, UniProt Q02779); assay: Inhibition of MLK2 (unknown origin)
[3] = biological target: T1, Dual specificity mitogen-activated protein kinase kinase 4 (Homo sapiens, UniProt P45985); assay: Inhibition of MKK4 (unknown origin)
T1 sequence (P45985 whole entry): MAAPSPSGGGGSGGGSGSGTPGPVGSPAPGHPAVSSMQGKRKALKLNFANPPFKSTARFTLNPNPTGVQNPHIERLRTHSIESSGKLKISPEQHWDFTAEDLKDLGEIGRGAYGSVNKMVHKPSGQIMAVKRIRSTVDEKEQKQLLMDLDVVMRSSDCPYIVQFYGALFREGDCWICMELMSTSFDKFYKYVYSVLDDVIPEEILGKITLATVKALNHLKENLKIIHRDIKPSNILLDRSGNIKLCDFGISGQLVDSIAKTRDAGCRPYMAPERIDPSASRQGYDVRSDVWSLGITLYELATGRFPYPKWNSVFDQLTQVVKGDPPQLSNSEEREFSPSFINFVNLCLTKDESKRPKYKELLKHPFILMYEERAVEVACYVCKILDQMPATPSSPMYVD

[4] = Volume of distribution at steady state in cynomolgus monkey at 1 mg/kg, iv and 5 mg/kg, po; format: ADME, organism-based, Macaca fascicularis; settings: in vivo, read-out: Vdss
Summary of the method: (§1)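 Single-compound PK. Intravenous dose 1 mg/kg given as a 60% PEG solution. Oral dose 5 mg/kg given as an aqueous suspension in 1% methylcellulose. Plasma clearance, steady-state volume of distribution, half-life and oral bioavailability were determined from these doses.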

[5] = biological target: Tyrosine-protein kinase SYK (Homo sapiens) (UniProt P43405); assay: Inhibition of Syk (unknown origin) at 0.1 uM
Summary of the method: (§2)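 Kinase selectivity panel of 298 kinases, test compound at 0.1 μM, percent inhibition reported.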

[6] = Plasma clearance in cynomolgus monkey at 1 mg/kg, iv and 5 mg/kg, po; format: ADME, organism-based, Macaca fascicularis; summary of the method: as §1
[7] = test system: T2, Receptor-type tyrosine-protein kinase FLT3 (Homo sapiens), P36888 [D835Y]; assay: Inhibition of Flt3 D835Y mutant (unknown origin) at 0.1 uM; summary of the method: as §2
T2 sequence (whole entry): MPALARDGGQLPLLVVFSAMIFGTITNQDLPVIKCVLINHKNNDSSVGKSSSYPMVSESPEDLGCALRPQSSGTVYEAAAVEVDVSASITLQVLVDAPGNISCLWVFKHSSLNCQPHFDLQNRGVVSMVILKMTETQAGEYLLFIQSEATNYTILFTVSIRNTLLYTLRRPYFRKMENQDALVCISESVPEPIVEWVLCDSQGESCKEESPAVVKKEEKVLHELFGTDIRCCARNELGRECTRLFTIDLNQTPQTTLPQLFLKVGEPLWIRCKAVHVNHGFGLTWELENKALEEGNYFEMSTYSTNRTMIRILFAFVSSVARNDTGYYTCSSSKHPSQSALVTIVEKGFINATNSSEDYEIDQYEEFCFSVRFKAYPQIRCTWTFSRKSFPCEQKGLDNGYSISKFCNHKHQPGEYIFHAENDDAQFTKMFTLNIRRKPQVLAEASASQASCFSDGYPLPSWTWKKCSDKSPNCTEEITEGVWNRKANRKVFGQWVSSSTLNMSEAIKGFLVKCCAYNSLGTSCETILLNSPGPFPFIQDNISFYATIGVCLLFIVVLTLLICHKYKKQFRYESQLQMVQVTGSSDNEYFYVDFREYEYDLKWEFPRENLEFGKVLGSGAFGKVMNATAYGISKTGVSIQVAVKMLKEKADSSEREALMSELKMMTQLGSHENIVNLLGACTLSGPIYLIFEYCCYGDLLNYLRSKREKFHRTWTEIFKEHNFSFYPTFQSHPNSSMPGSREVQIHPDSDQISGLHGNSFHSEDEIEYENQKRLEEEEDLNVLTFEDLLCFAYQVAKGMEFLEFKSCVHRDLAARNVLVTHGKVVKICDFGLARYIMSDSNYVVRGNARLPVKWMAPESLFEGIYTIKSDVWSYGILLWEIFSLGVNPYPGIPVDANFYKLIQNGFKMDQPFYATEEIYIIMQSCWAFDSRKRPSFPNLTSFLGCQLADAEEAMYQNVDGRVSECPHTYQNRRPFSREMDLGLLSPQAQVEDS

[8] = Oral bioavailability in rat at 5 mg/kg; format: ADME, organism-based; settings: in vivo; summary of the method: as §1
[9] = biological target: Tyrosine-protein kinase Lck (Homo sapiens) (UniProt P06239); assay: Inhibition of LCK (unknown origin) at 0.1 uM; summary of the method: as §2
[10] = Volume of distribution at steady state in mouse at 1 mg/kg, iv and 5 mg/kg, po; format: ADME, organism-based; settings: in vivo, read-out: Vdss; summary of the method: as §1
[11] = Plasma clearance in dog at 1 mg/kg, iv and 5 mg/kg, po; format: ADME, organism-based, Canis lupus familiaris; summary of the method: as §1

Sequence of Tyrosine-protein kinase Lck (Homo sapiens) (P06239 2-509 limits assumed): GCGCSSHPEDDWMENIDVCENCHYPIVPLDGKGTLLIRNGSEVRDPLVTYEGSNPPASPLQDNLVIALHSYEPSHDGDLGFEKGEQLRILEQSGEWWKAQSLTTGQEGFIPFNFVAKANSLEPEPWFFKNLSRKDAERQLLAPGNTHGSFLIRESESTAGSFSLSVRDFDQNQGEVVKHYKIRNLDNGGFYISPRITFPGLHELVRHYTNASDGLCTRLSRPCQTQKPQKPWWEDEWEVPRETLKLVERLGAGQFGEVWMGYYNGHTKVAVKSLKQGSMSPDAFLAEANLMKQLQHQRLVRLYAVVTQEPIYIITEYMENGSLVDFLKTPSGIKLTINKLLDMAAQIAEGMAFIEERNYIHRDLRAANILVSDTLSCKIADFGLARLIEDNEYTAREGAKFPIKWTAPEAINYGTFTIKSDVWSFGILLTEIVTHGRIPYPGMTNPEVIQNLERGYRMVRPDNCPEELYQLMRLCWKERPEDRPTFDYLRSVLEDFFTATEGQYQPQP
Sequence of Mitogen-activated protein kinase kinase kinase 10 (Q02779 whole entry): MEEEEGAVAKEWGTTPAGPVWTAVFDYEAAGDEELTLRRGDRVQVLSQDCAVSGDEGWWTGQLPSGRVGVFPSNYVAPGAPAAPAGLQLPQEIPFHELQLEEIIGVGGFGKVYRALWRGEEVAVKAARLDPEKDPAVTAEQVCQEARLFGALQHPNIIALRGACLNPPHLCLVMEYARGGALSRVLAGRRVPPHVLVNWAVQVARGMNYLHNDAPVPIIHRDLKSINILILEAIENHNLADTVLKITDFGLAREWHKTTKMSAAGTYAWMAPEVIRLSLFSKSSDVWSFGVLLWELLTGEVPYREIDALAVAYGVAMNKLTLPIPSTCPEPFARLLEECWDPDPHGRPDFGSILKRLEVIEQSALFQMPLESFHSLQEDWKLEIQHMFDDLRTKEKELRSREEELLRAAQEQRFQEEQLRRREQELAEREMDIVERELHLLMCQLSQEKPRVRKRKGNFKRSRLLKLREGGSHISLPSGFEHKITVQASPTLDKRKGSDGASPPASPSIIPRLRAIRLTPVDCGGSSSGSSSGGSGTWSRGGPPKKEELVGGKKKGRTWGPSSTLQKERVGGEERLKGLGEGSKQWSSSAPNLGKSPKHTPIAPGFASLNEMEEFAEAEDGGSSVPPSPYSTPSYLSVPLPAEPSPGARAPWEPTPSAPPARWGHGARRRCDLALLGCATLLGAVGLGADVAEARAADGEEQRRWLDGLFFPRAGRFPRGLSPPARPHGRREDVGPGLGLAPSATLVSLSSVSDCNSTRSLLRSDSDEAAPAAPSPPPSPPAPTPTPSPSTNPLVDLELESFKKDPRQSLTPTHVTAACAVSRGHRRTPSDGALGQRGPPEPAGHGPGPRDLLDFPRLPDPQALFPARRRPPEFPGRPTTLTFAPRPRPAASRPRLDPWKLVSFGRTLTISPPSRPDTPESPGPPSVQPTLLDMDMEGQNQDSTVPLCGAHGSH
Sequence of Mitogen-activated protein kinase 8 (P45983 whole entry): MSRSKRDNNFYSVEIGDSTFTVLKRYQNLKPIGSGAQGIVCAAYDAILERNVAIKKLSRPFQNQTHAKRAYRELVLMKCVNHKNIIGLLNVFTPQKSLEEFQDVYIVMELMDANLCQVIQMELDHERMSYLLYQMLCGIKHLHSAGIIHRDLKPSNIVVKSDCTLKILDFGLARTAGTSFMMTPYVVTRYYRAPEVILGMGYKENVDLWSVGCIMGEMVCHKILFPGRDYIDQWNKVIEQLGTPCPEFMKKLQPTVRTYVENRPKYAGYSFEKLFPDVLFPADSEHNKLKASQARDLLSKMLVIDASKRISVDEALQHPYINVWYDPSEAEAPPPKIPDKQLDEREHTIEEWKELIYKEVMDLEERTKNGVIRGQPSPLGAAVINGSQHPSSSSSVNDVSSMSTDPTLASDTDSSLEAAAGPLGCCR

IC50 [1]: 129 nM | IC50 [2]: 767 nM | IC50 [3]: > 5 µM | Vd [4]: 3.1 L/kg | inhibition [5]: > 80% | clearance [6]: 16 mL/min/kg | inhibition [7]: > 80% | bioavailability [8]: 63% | inhibition [9]: > 80% | Vd [10]: 2.5 L/kg | clearance [11]: 41 mL/min/kg
SMILES: N#Cc1ccnc(Nc2cc(C3CCN(C4COC4)CC3)cc(N3CCC(F)(F)C3)n2)c1
